Screening results (PubChem BioAssay)
Mdm2 ligase inh – MDM2-luciferase reporter signal enhancers, primary screen, MDM2 E3 ligase inhibitor project, cell-based, luminescence, 1536-well; cell-based MDM2 ubiquitination luciferase reporter, 2 h; 0 = plate control, 100 = twice control, blank-subtracted; signal enhancement, % at 5 µM; hit rate 0.11% among 210,000; AID 1230, 2008;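 active = signal enhancement of 30% or more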;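 also: luminescence tracks abundance of the self-degrading MDM2-luciferase fusion protein; higher signal means inhibition of MDM2 E3 ligase activity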
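Test system: mammalian cells stably expressing self-ubiquitinating, self-degrading MDM2 E3–luciferase fusion; Amount: 2000 cells in each well; Medium: DMEM; Schedule: 4 h settle plus 2 h compound, 37 °C; Technique: SteadyLite luciferase luminescence after 15 min room-temperature reagent incubation; Benchmarks: plate control and blank wells.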
S1P3 antagonist – S1P3 receptor antagonists, primary screen, cell-based; Sphingosine 1-phosphate receptor 3 (Homo sapiens), Q99500; CHO S1P3 NFAT-BLA reporter, FRET fluorescence, antagonist mode; inhibition, % at 4.98 µM; hit rate 0.27% among 170,000; AID 485, 2006;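 active = inhibition above the plate cutoff, the mean inhibition of test wells on that plate plus 3 SD, cut at about 28% in these data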;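 also: cells challenged with S1P at its EC80 of 0.8 µM; blue over green emission ratio from cleaved BLA substrate after 4 h stimulation; 0% = S1P-stimulated wells and 100% = unstimulated DMSO-only wells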
S1P4 ag – S1P4 receptor agonists, primary screen, cell-based. S1P4-expressing cell line, agonist reporter assay. AID 1509, 2009. hit rate 0.35% among 220,000. activation, % at 4.98 µM; in the data active = activation above about 11%;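 also: 0% = DMSO vehicle and 100% = reference agonist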
Target sequence (O95977 whole entry, looked up): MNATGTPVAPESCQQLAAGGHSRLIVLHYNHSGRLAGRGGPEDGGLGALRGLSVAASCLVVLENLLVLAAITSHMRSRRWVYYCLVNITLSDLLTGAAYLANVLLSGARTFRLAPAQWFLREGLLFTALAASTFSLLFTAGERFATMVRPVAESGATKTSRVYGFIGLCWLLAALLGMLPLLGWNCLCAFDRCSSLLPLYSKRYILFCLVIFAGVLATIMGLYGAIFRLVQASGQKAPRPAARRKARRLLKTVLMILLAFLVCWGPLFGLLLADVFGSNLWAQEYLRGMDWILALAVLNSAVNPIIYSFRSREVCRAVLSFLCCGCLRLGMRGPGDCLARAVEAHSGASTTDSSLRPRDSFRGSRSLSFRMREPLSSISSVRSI
Lmaj promast – Leishmania major promastigote growth inhibition, primary screen | Leishmania major promastigotes, resazurin fluorescence viability | inhibition, % at 10 µM | hit rate 9% among 200,000; in the data active = inhibition above about 50%;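 also: promastigotes grown with compound for 44 hours at 28 °C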
S1P4 antag – S1P4 receptor antagonists, primary screen, cell-based; S1P4-expressing cells, antagonist mode, reporter read-out; inhibition, % at 4.98 µM; hit rate 0.26% among 220,000; AID 1510, 2009; in the data active = inhibition above about 29%;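 also: 0% = wells stimulated with agonist and 100% = vehicle wells without agonist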
An asterisk follows results filed as active; · = no result given. This is one part of a sample in which hits are shown more often than they occur.

SMILES	Mdm2 ligase inh	S1P3 antagonist	S1P4 ag	Lmaj promast	S1P4 antag
CCN(CC)CCCN1C(=O)CSC1c1ccc2c(c1)OCO2 (configuration not stated)	-8	-9	-1	12	-9
CNn1cnc2ccsc2c1=O	4	-1	0	·	-1
COc1ccc(C(CCN2CCOCC2)c2c(O)cc(OC)cc2OC)cc1 (configuration not stated)	6	·	·	·	·
N#CCCN(C(=O)COC(=O)c1ccc(CNS(=O)(=O)c2ccc(F)c(Cl)c2)cc1)c1ccc(F)cc1	-10	-5	0	97*	-12
O=C(Nc1nc(-c2nc3ccccc3s2)cs1)c1ccc(S(=O)(=O)N2CCOCC2)cc1	-12	-32	1	52*	-12
COC(=O)c1ccc(CSc2nnc(-c3ccncc3)n2Cc2ccccc2)o1	-15	6	-3	76*	1
COc1ccc(C(C)=O)cc1COC(=O)c1cccnc1SC	-10	-13	2	3	-42
CCN1C(=O)/C(=C/c2nc3ccccc3c(=O)n2-c2ccccc2)c2ccccc21	9	·	0	71*	6
COc1ccc(/C=C/C(=O)c2ccccc2)cc1Cn1nnc2ccccc21	19	20	-2	100*	-5
OC1CCCN(Cc2ccc3ccc4cccc5ccc2c3c45)C1 (configuration not stated)	-3	·	0	78*	-8
Cc1ccc(/C=N/Nc2nc3ccccc3s2)o1	-63	15	1	26	-6
COc1cccc(/C=N/N2CCN(c3ccccc3OC)CC2)c1	-6	·	0	-4	-23
Cc1cc(Br)cc2c(C(=O)Nc3c(C)n(C)n(-c4ccccc4)c3=O)cc(-c3cccs3)nc12	-13	·	-1	69*	4
O=C(NCc1ccccc1F)C1CCCN(C(=O)NC2CCCCC2)C1 (configuration not stated)	-17	-5	2	-1	0
COc1ccc(-c2cc(C(=O)N3CCOCC3)c3cc(C)ccc3n2)cc1	-6	-17	0	65*	-9
CCC(CO)NC1=CC(=O)CCC1 (configuration not stated)	-18	1	2	-8	-7
C/C(=N\NC(=O)c1c[nH]c2ccccc12)c1ccc2c(c1)OCO2	-6	-4	1	14	1
CC1(C)C2CC=C(/C=N/NC(=S)NCCc3ccccc3)C1C2 (configuration not stated)	2	-7	1	87*	-7
Cc1sc2nc(CN3CCCC3)nc(Cl)c2c1C	-9	7	0	86*	-8
O=C(CN1C(=O)NC(Cc2c[nH]c3ccccc23)C1=O)Nc1cccc(S(=O)(=O)N2CCCCCC2)c1 (configuration not stated)	11	-12	0	64*	-17
CCOC(=O)CSc1nc(Nc2ccc3c(c2)OCO3)c2ccccc2n1	-5	·	0	56*	-15
CCC(C)n1c(SCC(=O)NC(=O)Nc2ccc3c(c2)OCCO3)nc2ccccc2c1=O (configuration not stated)	-7	-25	1	86*	-11
Cc1ccc2c(C)nc(Nc3nc(CSc4nc5ccccc5[nH]4)cc(=O)[nH]3)nc2c1	-7	·	2	100*	-25
CCCc1nnc(SCC(=O)N2CCCC2)n1Cc1ccco1	-2	-4	0	4	-7
Cc1noc(C)c1S(=O)(=O)N1CCC(C(=O)NC2CCCc3ccccc32)CC1 (configuration not stated)	-18	·	1	60*	-15
SMILES	Mdm2 ligase inh	S1P3 antagonist	S1P4 ag	Lmaj promast	S1P4 antag
Cc1ccc(Nc2nnc(SCC(=O)Nc3ncc(S(=O)(=O)c4ccc([N+](=O)[O-])cc4)s3)s2)cc1	-4	-6	1	55*	-23
Cc1nc(N)sc1C(=O)N/N=C/c1ccccc1[N+](=O)[O-]	0	-6	-3	92*	16
COc1ccc(C(c2c(C)[nH]n(C(N)=S)c2=O)C(C#N)C#N)cc1 (configuration not stated)	-3	·	-2	94*	-10
COCCn1c(-c2ccc(OC)cc2)nc2ccccc21	-6	·	1	56*	1
COc1ccc(/C=N/Nc2nc(NCc3ccco3)nc(Nc3ccc(OC)cc3)n2)cc1	6	3	0	77*	4
Cc1ccc2nc(-c3ccc(NC(=O)c4ccco4)cc3)[nH]c2c1	-21	39	1	21	-5
COCCC(=O)N(Cc1ccc2c(c1)OCO2)C(C(=O)NC1CCCCC1)c1ccncc1 (configuration not stated)	-22	-8	1	-3	-1
Cc1cc(N2CCN(c3ccccc3)CC2)nc(-n2nc(C)cc2C)n1	-15	-8	2	72*	-35
Clc1ccc(-c2nc(NCCN3CCOCC3)c3ccccc3n2)cc1	-9	7	1	62*	15
COc1ccc(CC(=O)NNc2ncnc3c2cnn3-c2ccc(C)cc2)cc1OC	1	2	2	8	-13
Cc1ccc(C(=O)N2CCN3C(=O)c4ccccc4C23c2ccccc2)cc1 (configuration not stated)	-12	-10	0	54*	-3
Cc1cc(N2CCN(c3ccccc3)CC2)nc(-c2ccccc2O)n1	-16	·	3	3	1
O=C(c1cc2ccccc2oc1=O)N(c1ccc(Cl)cc1)C1C=CS(=O)(=O)C1 (configuration not stated)	-2	-13	1	61*	-17
COc1c(Cl)cc(-c2noc(C)c2C(=O)NC(C)C)cc1Cl	·	-17	3	-5	-11
CCN(CC)CC(=O)Nc1c(C#N)cnn1-c1ccccc1	4	-9	0	·	13
CCCOc1ccc(S(=O)(=O)NCCCN2CCOCC2)c2ccccc12	-6	16	0	28	-16
CCc1cc(=O)oc2cc(OC(C)C(=O)O)c(Cl)cc12 (configuration not stated)	0	-28	1	-6	-8
CCCCNC1=CC(=O)C(=O)c2ccccc21	-17	18	3	100*	-2
O=C(CN1C(=O)COc2ccccc21)NCCCN1CCN(Cc2ccccc2)CC1	-7	7	0	3	2
